Test results taken from ChEMBL document CHEMBL1148329, “Synthesis and structure-activity studies on N-[5-(1H-imidazol-4-yl)-5,6,7,8-tetrahydro-1-naphthalenyl]methanesulfonamide, an imidazole-containing alpha(1A)-adrenoceptor agonist” (J Med Chem, 2004).

Experiments:
[1] = target: T1, Alpha-1B adrenergic receptor (Rattus norvegicus) (UniProt P15823); assay: Functional agonism of the compounds to constrict tissue containing the alpha-1B adrenergic receptor in rat spleen; assay type: tissue-based
T1 sequence (whole entry): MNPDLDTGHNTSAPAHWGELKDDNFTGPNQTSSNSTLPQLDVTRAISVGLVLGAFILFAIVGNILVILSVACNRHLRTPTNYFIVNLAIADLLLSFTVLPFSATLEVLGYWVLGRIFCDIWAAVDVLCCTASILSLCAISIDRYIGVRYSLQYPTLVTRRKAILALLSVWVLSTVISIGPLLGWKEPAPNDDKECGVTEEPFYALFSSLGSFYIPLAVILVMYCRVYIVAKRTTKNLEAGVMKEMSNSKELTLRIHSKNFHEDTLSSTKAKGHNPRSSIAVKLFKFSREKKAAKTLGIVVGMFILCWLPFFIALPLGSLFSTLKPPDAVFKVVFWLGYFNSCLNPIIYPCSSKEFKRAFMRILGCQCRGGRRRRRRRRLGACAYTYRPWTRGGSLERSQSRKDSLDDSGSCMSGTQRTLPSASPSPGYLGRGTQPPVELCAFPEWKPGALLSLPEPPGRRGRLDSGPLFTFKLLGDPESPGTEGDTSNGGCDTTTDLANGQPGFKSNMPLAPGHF
Summary of the method: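 Agonist dose–response curves were run on isolated tissue: rabbit urethra for α1A, rat spleen for α1B, and rat aorta for α1D.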

[2] = target: Alpha adrenergic receptor 1A and 1B (Rattus norvegicus) (UniProt P15823+P43140); assay: Selectivity is ratio of pKi (binding affinity) of alpha-1B receptor to that of alpha-1A receptor.; assay type: protein assay
Alpha adrenergic receptor 1A and 1B (Rattus norvegicus), sequence (P43140 whole entry, looked up, one chain of several): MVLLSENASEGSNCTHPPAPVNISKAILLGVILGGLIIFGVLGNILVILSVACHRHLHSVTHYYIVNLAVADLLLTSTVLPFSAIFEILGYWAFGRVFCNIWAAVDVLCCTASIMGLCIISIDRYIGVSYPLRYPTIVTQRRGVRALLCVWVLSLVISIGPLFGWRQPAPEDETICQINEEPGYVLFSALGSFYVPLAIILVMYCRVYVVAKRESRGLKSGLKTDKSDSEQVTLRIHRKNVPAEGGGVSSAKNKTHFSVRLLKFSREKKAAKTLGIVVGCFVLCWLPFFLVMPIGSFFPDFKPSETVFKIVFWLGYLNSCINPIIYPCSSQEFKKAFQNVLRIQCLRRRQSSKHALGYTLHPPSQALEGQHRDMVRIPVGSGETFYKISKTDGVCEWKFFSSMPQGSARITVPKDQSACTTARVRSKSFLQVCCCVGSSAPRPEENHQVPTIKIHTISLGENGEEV

[3] = target: T2, Alpha-2B adrenergic receptor (Rattus norvegicus, UniProt P19328); assay: In vitro binding affinity towards alpha-2B adrenergic receptor of rat neonatal lung in radioligand binding assay
T2 sequence (P19328 whole entry): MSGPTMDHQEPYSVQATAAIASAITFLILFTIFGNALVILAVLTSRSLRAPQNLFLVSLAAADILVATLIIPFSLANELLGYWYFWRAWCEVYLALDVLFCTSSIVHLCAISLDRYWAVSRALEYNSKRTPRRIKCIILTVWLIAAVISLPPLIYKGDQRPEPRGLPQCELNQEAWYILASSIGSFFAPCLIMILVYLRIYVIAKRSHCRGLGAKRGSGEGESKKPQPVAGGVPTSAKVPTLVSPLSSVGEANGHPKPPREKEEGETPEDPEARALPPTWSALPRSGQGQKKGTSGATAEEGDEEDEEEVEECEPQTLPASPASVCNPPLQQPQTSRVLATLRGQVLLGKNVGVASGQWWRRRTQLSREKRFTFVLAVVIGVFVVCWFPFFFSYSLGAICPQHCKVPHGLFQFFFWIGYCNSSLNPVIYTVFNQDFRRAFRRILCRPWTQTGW

[4] = target: T3, Alpha-2A adrenergic receptor (Rattus norvegicus) (UniProt P22909); assay: Functional agonism to constrict tissue containing alpha-2A adrenergic receptor in rat prostatic vas deferens; assay type: tissue-based
T3 sequence (whole entry): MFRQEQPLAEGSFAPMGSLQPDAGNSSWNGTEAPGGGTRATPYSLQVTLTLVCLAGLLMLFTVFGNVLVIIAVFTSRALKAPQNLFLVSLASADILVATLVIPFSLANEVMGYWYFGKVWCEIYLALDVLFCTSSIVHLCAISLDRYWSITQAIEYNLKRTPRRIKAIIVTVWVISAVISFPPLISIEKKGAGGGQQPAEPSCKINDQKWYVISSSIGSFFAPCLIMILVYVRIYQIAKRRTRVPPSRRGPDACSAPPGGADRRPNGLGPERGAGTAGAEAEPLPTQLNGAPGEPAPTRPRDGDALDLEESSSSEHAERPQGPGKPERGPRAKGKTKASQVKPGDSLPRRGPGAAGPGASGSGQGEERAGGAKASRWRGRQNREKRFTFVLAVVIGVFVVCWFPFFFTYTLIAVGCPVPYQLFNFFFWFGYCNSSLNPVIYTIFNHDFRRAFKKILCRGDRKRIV

[5] = Selectivity is ratio of efficacy of alpha-2A to that of alpha1A adrenoceptor; assay type: functional
[6] = target: T3, Alpha-2A adrenergic receptor (Rattus norvegicus); assay: Efficacy relative to clonidine to constrict tissue containing the alpha-2A adrenergic receptor in rat prostatic vas deferens
[7] = target: Alpha adrenergic receptor 1A and 1D (Rattus norvegicus) (UniProt P23944+P43140); assay: Selectivity is ratio of pKi (binding affinity) of Alpha-1D to that of alpha1A; assay type: protein assay
[8] = target: T4, Alpha-1D adrenergic receptor (Rattus norvegicus, UniProt P23944); assay: In vitro binding affinity towards alpha-1D adrenergic receptor of rat clone in radioligand binding assay
T4 sequence (P23944 whole entry): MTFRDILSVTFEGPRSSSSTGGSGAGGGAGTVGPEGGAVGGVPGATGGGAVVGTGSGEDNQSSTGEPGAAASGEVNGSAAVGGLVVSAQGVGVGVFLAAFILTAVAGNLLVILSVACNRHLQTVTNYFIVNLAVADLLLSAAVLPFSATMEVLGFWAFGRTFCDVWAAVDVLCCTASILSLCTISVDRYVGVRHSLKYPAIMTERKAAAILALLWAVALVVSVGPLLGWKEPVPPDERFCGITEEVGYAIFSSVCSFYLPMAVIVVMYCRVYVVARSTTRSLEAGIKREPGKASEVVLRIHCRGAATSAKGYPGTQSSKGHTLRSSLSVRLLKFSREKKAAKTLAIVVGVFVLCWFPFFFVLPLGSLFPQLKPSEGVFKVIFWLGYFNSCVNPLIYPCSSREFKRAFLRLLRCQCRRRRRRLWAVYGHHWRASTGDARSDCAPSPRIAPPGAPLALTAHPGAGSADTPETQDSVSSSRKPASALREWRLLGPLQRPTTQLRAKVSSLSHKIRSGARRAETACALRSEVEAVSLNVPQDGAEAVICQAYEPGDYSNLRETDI
Summary of the method: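 Radioligand binding at α1 subtypes: α1A from rat submaxillary gland, α1B hamster clone, α1D rat clone. Run essentially per an earlier method.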

| Compound | pD2 [1] | Selectivity [2] | Ki [3] | pD2 [4] | Selectivity [5] | Efficacy [6] | Selectivity [7] | Ki [8] |
| --- | --- | --- | --- | --- | --- | --- | --- | --- |
| O=C(Nc1cccc2c1CCCC2c1c[nH]cn1)C(F)(F)F (stereo unspecified) | 5.47 | 60 | 661 nM | 7.14 | 0.1 | 100% | 20 |  |
| O=S(=O)(CC(F)(F)F)Nc1cccc2c1CCCC2c1c[nH]cn1 (single isomer, unassigned; (+)) |  | > 80 | > 10000 nM | 6.59 | 0.14 | 100% | > 80 | > 10000 nM |
| CN(c1cccc2c1CCCC2c1c[nH]cn1)S(C)(=O)=O (stereo unspecified) | 5.65 | > 50 | 912 nM | 7.08 | 0.12 | 100% | 3 |  |
| COc1ccc(OC)c(C(O)CN)c1 (stereo unspecified) [DESGLYMIDODRINE] | 4.07 | 3 | 1860 nM | 8.23 | 0.001 | 20% | 0.8 | 1660 nM |
| CC(N)C(O)c1ccccc1 (stereo unspecified) [PHENYLPROPANOLAMINE] | 3.55 | 1 | 263 nM |  | 0.03 | 85% | 1 | 8510 nM |
